Converted amounts (≈) assume the structure as drawn. The source made the active and inactive calls. No cut-off for these calls is given here.
Tests used:
[1] = test system: HEK293; experiment: Cytotoxicity against HEK293 cells after 48 hrs by MTT assay; type: cell-based, Homo sapiens
In short: (§1)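 Cells taken from T75 flasks/90 mm dishes when sub-confluent, trypsinized and seeded at 5000–10000 cells/well according to doubling time. Test compounds added after 18 h at four concentrations, in triplicate wells. Incubation 48 h, then MTT (5 mg/mL) for 60 min at 37 °C and the bound dye solubilized. Percent growth taken against control wells. IC50 read from dose-response curves; three independent experiments, mean ± SD.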

[2] = test system: A549; experiment: Cytotoxicity against human A549 cells after 48 hrs by MTT assay; type: functional, cell-based; in short: as §1
[3] = test system: DU-145; experiment: Cytotoxicity against human DU145 cells after 48 hrs by MTT assay; type: functional, cell-based; in short: as §1
[4] = test system: HeLa; experiment: Cytotoxicity against human HeLa cells after 48 hrs by MTT assay; type: functional, cell-based; in short: as §1
[5] = test system: Mycolicibacterium smegmatis; experiment: Antimycobacterial activity against Mycobacterium smegmatis MC2 155 ATCC 14468 after 32 hrs by broth microdilution method; type: functional
In short: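 M. smegmatis MC² 155 grown overnight to mid-log in Middlebrook 7H9 (0.2% glycerol, 0.1% Tween-80, 10% ADS) at 37 °C, subcultured to OD600 ≈0.3, then diluted 1:1000 into 96-well plates. Final compound levels were […]. Incubated 32 h at 37 °C, turbidity read at OD600, triplicates. GI50 was derived from % growth inhibition. INH/rifampicin positive controls, DMSO and medium-only controls.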

[6] = test system: HeLa; experiment: Induction of apoptosis in human HeLa cells assessed as activation of caspase-9 using Ac-DEVD-AMC as substrate at 10 to 25 uM after 48 hrs by fluorescence assay relative to control; type: functional
[7] = test system: HeLa; experiment: Induction of apoptosis in human HeLa cells assessed as activation of caspase-3 using Ac-DEVD-AMC as substrate at 10 to 25 uM after 48 hrs by fluorescence assay relative to control; type: functional
In short: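 HeLa cells treated 48 h with compound or DMSO, then lysed in 50 mM HEPES, 5 mM CHAPS, 5 mM DTT, pH 7.5. Lysate incubated with Ac-DEVD-AMC in 20 mM HEPES pH 7.5, 0.1% CHAPS, 2 mM EDTA, 5 mM DTT for 2 h at 37 °C. AMC read at ex/em 380/460 nm and normalized to Bradford protein. Activity expressed as treated relative to mock-treated. Doxorubicin used as positive control.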

[8] = test system: HeLa; experiment: Ratio of IC50 for HEK293 cells to IC50 for human HeLa cells
[9] = Homo sapiens, DU-145, 48 h, read-out: IC50
[10] = Homo sapiens, HEK293, 48 h, read-out: IC50
[11] = Homo sapiens, HeLa, 48 h, read-out: IC50
[12] = Homo sapiens, A549, 48 h, read-out: IC50

`O=C1C2=Cc3ccccc3OCC2=NN1c1ccc(Br)cc1` was tested, and the IC50 ([1]; hek293) was “Not Active”, the IC50 ([2]; a549) was “Not Active” and the IC50 [3, 9] was 117 µM. For the same compound, the IC50 ([4]; hela) was “Not Active” and the GI50 [5] was “inactive”.

With `Cc1ccccc1N1N=C2COc3ccccc3C=C2C1=O` the IC50 [1, 10] was 154 µM, the IC50 ([2]; a549) was “Not Active” and the IC50 [3, 9] was 63.9 µM. For the same compound, the IC50 [4, 11] was 109 µM and the GI50 [5] was “inactive”.

In the case of `O=C1ON=C2COc3ccc(Br)cc3C=C12`, the IC50 [1, 10] is reported as 48.2 µM, the “fold change (FC)” value [6] is reported as 20 and the “fold change (FC)” value [7] is reported as “<=40”. For the same compound, the IC50 [2, 12] was 49.1 µM, the IC50 [3, 9] was 28.8 µM and the IC50 [4, 11] was 10.1 µM. The GI50 ([5]; MC2 155 ATCC 14468, 32 h) was 28.5 µg/mL (≈ 102 µM) and the “Ratio IC50” value [8] was 4.

In the case of `O=C1C2=Cc3cc(Br)ccc3OCC2=NN1c1ccccc1`, the IC50 ([1]; hek293) is reported as “Not Active”, the IC50 ([2]; a549) is reported as “Not Active” and the IC50 [3, 9] is reported as 123 µM. The IC50 ([4]; hela) was “Not Active” and the GI50 ([5]; MC2 155 ATCC 14468, 32 h) was 11.9 µg/mL (≈ 33.5 µM).

`O=C1C2=Cc3cc(Br)ccc3OCC2=NN1c1ccc(Br)cc1` was tested, and the IC50 ([1]; hek293) was “Not Active”, the IC50 ([2]; a549) was “Not Active” and the IC50 ([3]; du-145) was “Not Active”. The IC50 ([4]; hela) was “Not Active” and the GI50 [5] was “inactive”.

`O=C1C2=Cc3cc(-c4ccccc4)ccc3OCC2=NN1c1ccc(Br)cc1` was tested, and the IC50 ([1]; hek293) was “Not Active”, the IC50 [2, 12] was 118 µM and the IC50 [3, 9] was 140 µM. The IC50 ([4]; hela) was “Not Active” and the GI50 [5] was “inactive”.

In the case of `NNC(=O)c1ccncc1` [ISONIAZID], the GI50 ([5]; MC2 155 ATCC 14468, 32 h) is reported as 7.94 µg/mL (≈ 57.9 µM).

With `Cc1ccc(N2N=C3COc4ccc(-c5ccccc5)cc4C=C3C2=O)cc1` the IC50 [1, 10] was 149 µM, the IC50 ([2]; a549) was “Not Active” and the IC50 [3, 9] was 78.2 µM. It also gave an IC50 [4, 11] of 185 µM and a GI50 ([5]; MC2 155 ATCC 14468, 32 h) of 34 µg/mL (≈ 92.8 µM).

In the case of `O=C1C2=Cc3ccccc3OCC2=NN1c1ccc(F)cc1`, the IC50 ([1]; hek293) is reported as “Not Active”, the IC50 ([2]; a549) is reported as “Not Active” and the IC50 ([3]; du-145) is reported as “Not Active”. For the same compound, the IC50 ([4]; hela) was “Not Active” and the GI50 ([5]; MC2 155 ATCC 14468, 32 h) was 38.7 µg/mL (≈ 132 µM).

For `O=C1C2=Cc3cc(-c4ccccc4)ccc3OCC2=NN1c1ccccc1`, the IC50 ([1]; hek293) was “Not Active”, the IC50 [2, 12] was 117 µM and the IC50 ([3]; du-145) was “Not Active”. The IC50 ([4]; hela) was “Not Active” and the GI50 [5] was “inactive”.

With `COc1ccc2c(c1)C=C1C(=O)ON=C1CO2` the IC50 [1, 10] was 47.7 µM, the “fold change (FC)” value [6] was 20 and the “fold change (FC)” value [7] was “<=40”. It also gave an IC50 [2, 12] of 46.5 µM, an IC50 [3, 9] of 33.6 µM and an IC50 [4, 11] of 10.1 µM. The GI50 [5] was “inactive” and the “Ratio IC50” value [8] was 4.

`COc1ccc2c(c1)C=C1C(=O)N(c3ccccc3)N=C1CO2` was tested, and the IC50 ([1]; hek293) was “Not Active”, the IC50 ([2]; a549) was “Not Active” and the IC50 ([3]; du-145) was “Not Active”. It also gave an IC50 [4, 11] of 167 µM and a GI50 ([5]; MC2 155 ATCC 14468, 32 h) of 15.7 µg/mL (≈ 51.1 µM).

`O=C1C2=Cc3ccccc3OCC2=NN1c1cccc(F)c1` was tested, and the IC50 ([1]; hek293) was “Not Active”, the IC50 [2, 12] was 179 µM and the IC50 [3, 9] was 97 µM. The IC50 [4, 11] was 190 µM and the GI50 [5] was “inactive”.

`COc1cccc2c1C(=O)c1c(O)c3c(c(O)c1C2=O)C[C@@](O)(C(=O)CO)C[C@@H]3O[C@H]1C[C@H](N)[C@H](O)[C@H](C)O1` [DOXORUBICIN] was tested, and the IC50 [1, 10] was 7.41 µM, the IC50 [2, 12] was 7.47 µM and the IC50 [3, 9] was 8.19 µM. The IC50 [4, 11] was 6.94 µM.

With `O=C1C2=Cc3ccccc3OCC2=NN1c1ccccc1` the IC50 ([1]; hek293) was “Not Active”, the IC50 ([2]; a549) was “Not Active” and the IC50 ([3]; du-145) was “Not Active”. For the same compound, the IC50 ([4]; hela) was “Not Active” and the GI50 ([5]; MC2 155 ATCC 14468, 32 h) was 23.2 µg/mL (≈ 83.9 µM).

With `COc1ccc2c(c1)C=C1C(=O)N(c3ccc(Br)cc3)N=C1CO2` the IC50 [1, 10] was 161 µM, the IC50 [2, 12] was 33.3 µM and the IC50 ([3]; du-145) was “Not Active”. For the same compound, the IC50 [4, 11] was 180 µM and the GI50 [5] was “inactive”.

In the case of `Cc1ccc(N2N=C3COc4ccccc4C=C3C2=O)cc1C`, the IC50 ([1]; hek293) is reported as “Not Active”, the IC50 [2, 12] is reported as 84.3 µM and the IC50 ([3]; du-145) is reported as “Not Active”. The IC50 ([4]; hela) was “Not Active” and the GI50 ([5]; MC2 155 ATCC 14468, 32 h) was 19.4 µg/mL (≈ 63.6 µM).

In the case of `O=C1C2=Cc3ccccc3OCC2=NN1c1ccc(Cl)cc1`, the IC50 ([1]; hek293) is reported as “Not Active”, the IC50 [2, 12] is reported as 215 µM and the IC50 [3, 9] is reported as 89.4 µM. For the same compound, the IC50 ([4]; hela) was “Not Active” and the GI50 [5] was “inactive”.

For `COc1ccc(N2N=C3COc4ccccc4C=C3C2=O)cc1`, the IC50 ([1]; hek293) was “Not Active”, the IC50 [2, 12] was 133 µM and the IC50 [3, 9] was 67.5 µM. The IC50 [4, 11] was 166 µM and the GI50 [5] was “inactive”.

In the case of `Cc1cccc(N2N=C3COc4ccccc4C=C3C2=O)c1`, the IC50 ([1]; hek293) is reported as “Not Active”, the IC50 ([2]; a549) is reported as “Not Active” and the IC50 ([3]; du-145) is reported as “Not Active”. The IC50 ([4]; hela) was “Not Active” and the GI50 [5] was “inactive”.

For `CO[C@H]1/C=C/O[C@@]2(C)Oc3c(C)c(O)c4c(O)c(c(/C=N/N5CCN(C)CC5)c(O)c4c3C2=O)NC(=O)/C(C)=C\C=C\[C@H](C)[C@H](O)[C@@H](C)[C@@H](O)[C@@H](C)[C@H](OC(C)=O)[C@@H]1C` [RIFAMPIN], the GI50 ([5]; MC2 155 ATCC 14468, 32 h) was 1.04 µg/mL (≈ 1.26 µM).

With `COc1ccc2c(c1)C=C1C(=O)N(c3ccc(C)cc3)N=C1CO2` the IC50 [1, 10] was 138 µM, the IC50 [2, 12] was 199 µM and the IC50 [3, 9] was 117 µM. The IC50 [4, 11] was 129 µM and the GI50 [5] was “inactive”.

With `Cc1ccc(N2N=C3COc4ccc(Br)cc4C=C3C2=O)cc1` the IC50 ([1]; hek293) was “Not Active”, the IC50 [2, 12] was 163 µM and the IC50 ([3]; du-145) was “Not Active”. For the same compound, the IC50 ([4]; hela) was “Not Active” and the GI50 ([5]; MC2 155 ATCC 14468, 32 h) was 42.4 µg/mL (≈ 115 µM).

In the case of `Cc1ccc(N2N=C3COc4ccccc4C=C3C2=O)cc1`, the IC50 ([1]; hek293) is reported as “Not Active”, the IC50 ([2]; a549) is reported as “Not Active” and the IC50 [3, 9] is reported as 152 µM. The IC50 ([4]; hela) was “Not Active” and the GI50 ([5]; MC2 155 ATCC 14468, 32 h) was 49.3 µg/mL (≈ 170 µM).

For `O=C1ON=C2COc3ccccc3C=C12`, the IC50 ([1]; hek293) was “Not Active”, the IC50 ([2]; a549) was “Not Active” and the IC50 [3, 9] was 84.8 µM. It also gave an IC50 [4, 11] of 85 µM and a GI50 ([5]; MC2 155 ATCC 14468, 32 h) of 21.4 µg/mL (≈ 106 µM).

In the case of `O=C1ON=C2COc3ccc(-c4ccccc4)cc3C=C12`, the IC50 [1, 10] is reported as 39.2 µM, the “fold change (FC)” value [6] is reported as 20 and the “fold change (FC)” value [7] is reported as “<=40”. The IC50 [2, 12] was 29.7 µM, the IC50 [3, 9] was 28.9 µM and the IC50 [4, 11] was 9.03 µM. The GI50 ([5]; MC2 155 ATCC 14468, 32 h) was 9.1 µg/mL (≈ 32.8 µM) and the “Ratio IC50” value [8] was 4.

In the case of `O=C1C2=Cc3ccccc3OCC2=NN1c1cccc(Cl)c1`, the IC50 ([1]; hek293) is reported as “Not Active”, the IC50 [2, 12] is reported as 244 µM and the IC50 ([3]; du-145) is reported as “Not Active”. The IC50 ([4]; hela) was “Not Active” and the GI50 [5] was “inactive”.

Reference: ChEMBL document CHEMBL3124798, “Convenient one-pot synthesis, anti-mycobacterial and anticancer activities of novel benzoxepinoisoxazolones and pyrazolones” (Eur J Med Chem, 2014)
